Experimental data: ChEMBL document CHEMBL1155270, “Modifications at the C-terminus to improve pyrrole-imidazole polyamide activity in cell culture” (J Med Chem, 2009)
Calls of active or inactive are those of the source. The rule behind the calls is not given here.

Legend:
LNCaP [1] = experiment: Inhibition of dihydrotestosterone-induced prostate specific antigen expression in human LNCAP cells at 0.1 to 5 uM by quantitative RT-PCR analysis; type: functional, cell-based
How it was run: (§1)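 LNCaP cells were induced with 1 nM DHT and PSA mRNA measured by quantitative real-time RT-PCR. Oxime-linked polyamides were given at 5, 1 and 0.1 μM, and unconjugated controls at 5 μM, with DMSO ≤0.1%. Expression was normalized to untreated DHT-induced cells; uninduced and DMSO controls were included.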

LNCaP [2] = experiment: Cytotoxicity against human LNCAP cells assessed as cell viability at 0.01 to 30 uM after 48 hrs by WST1 assay; type: functional
How it was run: (§2)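 LNCaP cells were seeded at 10-15 × 10^2 per well and allowed to settle 48 h before polyamide was added as 2× media solutions (DMSO <0.1%). After 48 h exposure, media was replaced and cells recovered 24 h. WST-1 was added for 30 min and A450 read. Wells were corrected for media-only background and normalized to untreated controls.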

LNCaP [3] = experiment: Cytotoxicity against human LNCAP cells after 48 hrs by WST1 assay; type: functional, cell-based; how it was run: as §2
Nucleic Acid [4] = experiment: Binding affinity to 14mer DNA assessed as change in melting temperature by spectrophotometry; type: nucleic-acid assay
How it was run: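 Thermal melting of 14-mer oligonucleotide duplexes (HRE or ARE sequence) with and without polyamide, read by UV spectrophotometry in 1 cm quartz cuvettes with a thermostatted holder. Buffer was 10 mM sodium cacodylate, 10 mM KCl, 10 mM MgCl2, 5 mM CaCl2, pH 7.0. ΔTm is taken relative to the free duplex.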

LNCaP [5] = experiment: Cytotoxicity against human LNCAP cells at 0.01 to 30 uM after 48 hrs by WST1 assay; type: functional, cell-based; how it was run: as §2
LNCaP [6] = experiment: Inhibition of dihydrotestosterone-induced prostate specific antigen expression in human LNCAP cells at 5 uM by quantitative RT-PCR analysis; type: functional; how it was run: as §1
LNCaP [7] = experiment: Inhibition of dihydrotestosterone-induced prostate specific antigen expression in human LNCAP cells at 1 uM by quantitative RT-PCR analysis; type: functional, cell-based; how it was run: as §1
LNCaP [8] = experiment: Inhibition of dihydrotestosterone-induced prostate specific antigen expression in human LNCAP cells by quantitative RT-PCR analysis; type: functional, cell-based
How it was run: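 For gene-regulation IC50, DHT (1 nM)-induced LNCaP cells were dosed across 30–0.1 μM or 10–0.03 μM. PSA mRNA was quantified by real-time RT-PCR and normalized to induced untreated cells. Isotherms from three independent experiments were fitted with a modified Hill equation.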

LNCaP [9] = experiment: Cytotoxicity against human LNCAP cells at 5 uM after 48 hrs by WST1 assay; type: functional, cell-based
LNCaP [10] = experiment: Selectivity ratio of IC50 for human LNCAP cells to IC50 for inhibition of dihydrotestosterone-induced prostate specific antigen expression in human LNCAP cells; type: functional
How it was run: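 Ratio of WST-1 growth-inhibition IC50 (48 h exposure, 24 h recovery, LNCaP) to PSA gene-regulation IC50. The gene-regulation IC50 came from Hill-fitted RT-PCR isotherms in 1 nM DHT-induced LNCaP cells, three independent experiments.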

U-251 [11] = experiment: Inhibition of desferrioxamine-induced VEGF mRNA expression in human U251 cells at 1 uM by quantitative RT-PCR analysis; type: functional
How it was run: (§3)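 In U251 cells, induced VEGF mRNA was quantified by real-time RT-PCR after polyamide at 1, 0.2 and 0.02 μM, with DMSO ≤0.1%. Values were normalized to untreated induced cells; uninduced and DMSO-vehicle controls were run alongside.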

U-251 [12] = experiment: Inhibition of desferrioxamine-induced VEGF mRNA expression in human U251 cells at 0.02 to 0.2 uM by quantitative RT-PCR analysis; type: functional, cell-based; how it was run: as §3
LNCaP [13] = experiment: Inhibition of desferrioxamine-induced VEGF mRNA expression in human LNCAP cells at 10 uM by quantitative RT-PCR analysis; type: functional
How it was run: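 DFO-induced VEGF mRNA was measured in LNCaP cells by quantitative real-time RT-PCR, following the LNCaP PSA protocol but with non-charcoal-stripped FBS. Polyamide doses were 10, 2 and 0.2 μM, with DMSO ≤0.1%. Levels were normalized to untreated induced cells; untreated uninduced and DMSO controls were included.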

Nucleic Acid [14] = experiment: Binding affinity to 5'-GTGCATACGTGGGC-3' sequence of DNA assessed as change in melting temperature by spectrophotometry; type: nucleic-acid assay
U-251 [15] = experiment: Selectivity ratio of inhibition of desferrioxamine-induced VEGF mRNA expression in human LNCAP cells to inhibition of desferrioxamine-induced VEGF mRNA expression in human U251 cells; type: functional
Nucleic Acid [16] = experiment: Binding affinity to 5'-TTGCAGAACAGCAA-3' sequence of DNA assessed as change in melting temperature by spectrophotometry; type: nucleic-acid assay
LNCaP [17] = experiment: Inhibition of expression in human LNCAP cells at 5 uM by quantitative RT-PCR analysis
LNCaP [18] = experiment: Inhibition of desferrioxamine-induced VEGF mRNA expression in human LNCAP cells at 1 to 2 uM by quantitative RT-PCR analysis; type: functional, cell-based

SMILES	ΔTm (Nucleic Acid [4])	ΔTm (Nucleic Acid [14])	inhibition (LNCaP [1])	Activity (LNCaP [2])	IC50 (LNCaP [3])	inhibition at 1 µM (U-251 [11])	inhibition (U-251 [12])	inhibition at 10 µM (LNCaP [13])	other results
Cn1cc(NC(=O)c2cc(NC(=O)c3nc(NC(=O)c4cc(NC(=O)[C@H](N)CCNC(=O)c5nc(NC(=O)c6cc(NC(=O)c7cc(NC(=O)c8nccn8C)cn7C)cn6C)cn5C)cn4C)cn3C)cn2C)cc1C(=O)NCCCO/N=C\c1cccc(F)c1	4 °C		Active	<50%	≥ 30 µM				
Cn1cc(NC(=O)c2cc(NC(=O)c3cc(NC(=O)c4nc(NC(=O)[C@H](N)CCNC(=O)c5cc(NC(=O)c6cc(NC(=O)c7cc(NC(=O)c8nccn8C)cn7C)cn6C)cn5C)cn4C)cn3C)cn2C)cc1C(=O)NCCCO/N=C\c1ccc(F)cc1	13.1 °C				0.4 µM				inhibition (LNCaP [6]): Active; inhibition (LNCaP [7]): Active; IC50 (LNCaP [8]): 0.6 µM; Activity (LNCaP [9]): Active; Ratio IC50 (LNCaP [10]): 0.7
Cn1cc(NC(=O)c2cc(NC(=O)c3nc(NC(=O)c4cc(NC(=O)[C@H](N)CCNC(=O)c5nc(NC(=O)c6cc(NC(=O)c7cc(NC(=O)c8sccc8Cl)cn7C)cn6C)cn5C)cn4C)cn3C)cn2C)cc1C(=O)NCCCO/N=C\c1cccc(F)c1		9.4 °C				60%	Active	80%	
CN(CCCNC(=O)c1cccc(C(=O)O)c1)CCCNC(=O)c1cc(NC(=O)c2cc(NC(=O)c3cc(NC(=O)c4nc(NC(=O)[C@H](N)CCNC(=O)c5cc(NC(=O)c6cc(NC(=O)c7cc(NC(=O)c8nccn8C)cn7C)cn6C)cn5C)cn4C)cn3C)cn2C)cn1C				<50%	> 30 µM				IC50 (LNCaP [8]): 6 µM; Ratio (U-251 [15]): 10; Ratio IC50 (LNCaP [10]): >=5; ΔTm (Nucleic Acid [16]): 14.2 °C; inhibition (LNCaP [17]): Active
Cn1cc(NC(=O)c2cc(NC(=O)c3nc(NC(=O)c4cc(NC(=O)[C@H](N)CCNC(=O)c5nc(NC(=O)c6cc(NC(=O)c7cc(NC(=O)c8sccc8Cl)cn7C)cn6C)cn5C)cn4C)cn3C)cn2C)cc1C(=O)NCCCO/N=C\c1ccc(F)cc1		10.5 °C				60%	Active	80%	
Cn1cc(NC(=O)c2cc(NC(=O)c3nc(NC(=O)c4cc(NC(=O)[C@H](N)CCNC(=O)c5nc(NC(=O)c6cc(NC(=O)c7cc(NC(=O)c8sccc8Cl)cn7C)cn6C)cn5C)cn4C)cn3C)cn2C)cc1C(=O)NCCCO/N=C\c1cccc(C(=O)O)c1		11.4 °C				60%	Active	80%	

Further lines, with some results ahead:

ΔTm (Nucleic Acid [4])	ΔTm (Nucleic Acid [14])	SMILES	inhibition (LNCaP [1])	Activity (LNCaP [2])	IC50 (LNCaP [3])	inhibition at 1 µM (U-251 [11])	inhibition (U-251 [12])	inhibition at 10 µM (LNCaP [13])	other results
2.6 °C		Cn1cc(NC(=O)c2cc(NC(=O)c3nc(NC(=O)c4cc(NC(=O)[C@H](N)CCNC(=O)c5nc(NC(=O)c6cc(NC(=O)c7cc(NC(=O)c8nccn8C)cn7C)cn6C)cn5C)cn4C)cn3C)cn2C)cc1C(=O)NCCCO/N=C\c1cccc(C(=O)O)c1	Active	<50%					Activity (LNCaP [5]): inactive
3.4 °C		Cn1cc(NC(=O)c2cc(NC(=O)c3nc(NC(=O)c4cc(NC(=O)[C@H](N)CCNC(=O)c5nc(NC(=O)c6cc(NC(=O)c7cc(NC(=O)c8nccn8C)cn7C)cn6C)cn5C)cn4C)cn3C)cn2C)cc1C(=O)NCCCO/N=C\c1ccc(F)cc1	Active	<50%	≥ 30 µM				
	11.7 °C	CN(CCCNC(=O)c1cccc(C(=O)O)c1)CCCNC(=O)c1cc(NC(=O)c2cc(NC(=O)c3nc(NC(=O)c4cc(NC(=O)[C@H](N)CCNC(=O)c5nc(NC(=O)c6cc(NC(=O)c7cc(NC(=O)c8sccc8Cl)cn7C)cn6C)cn5C)cn4C)cn3C)cn2C)cn1C							inhibition (U-251 [11]): Active
0.8 °C		Cn1cc(NC(=O)c2cc(NC(=O)c3cc(NC(=O)c4nc(NC(=O)[C@H](N)CCNC(=O)c5nc(NC(=O)c6cc(NC(=O)c7nc(NC(=O)c8nccn8C)cn7C)cn6C)cn5C)cn4C)cn3C)cn2C)cc1C(=O)NCCCO/N=C\c1cccc(C(=O)O)c1					Active		inhibition (LNCaP [18]): Active
